Measured values taken from ChEMBL document CHEMBL3526118, “Combination of GSH trapping and time-dependent inhibition assays as a predictive method of drugs generating highly reactive metabolites” (Drug Metab Dispos, 2011).

How the values were obtained:
[1] = target: T1, CYP3A4 (Homo sapiens, UniProt P08684); assay: Time dependent inhibition of CYP3A4 (unknown origin) at 10 uM by LC/MS system; format: ADME
In short: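 CYP3A4: human liver microsomes at 0.5 mg/mL in preincubation, 0.1 M sodium phosphate, NADPH-generating system, 0 or 30 min. Ten-fold dilution into incubation with 2.5 μM midazolam (final), 10 min. Each value is relative to the matched control without inhibitor. % enzyme inactivation = 100 × [1 − %control(30 min)/%control(0 min)]; 10% threshold.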

[2] = tested on: Liver microsome; assay: Metabolic activation in human liver microsomes assessed as [3H]GSH adduct formation rate measured per mg of protein at 100 uM by [3H]GSH trapping assay
[3] = tested on: Liver microsome; details: human, microsomes, 100 µM
[4] = target: CYP2C19 (Homo sapiens, UniProt P33261); assay: in vitro
CYP2C19, sequence (P33261 whole entry): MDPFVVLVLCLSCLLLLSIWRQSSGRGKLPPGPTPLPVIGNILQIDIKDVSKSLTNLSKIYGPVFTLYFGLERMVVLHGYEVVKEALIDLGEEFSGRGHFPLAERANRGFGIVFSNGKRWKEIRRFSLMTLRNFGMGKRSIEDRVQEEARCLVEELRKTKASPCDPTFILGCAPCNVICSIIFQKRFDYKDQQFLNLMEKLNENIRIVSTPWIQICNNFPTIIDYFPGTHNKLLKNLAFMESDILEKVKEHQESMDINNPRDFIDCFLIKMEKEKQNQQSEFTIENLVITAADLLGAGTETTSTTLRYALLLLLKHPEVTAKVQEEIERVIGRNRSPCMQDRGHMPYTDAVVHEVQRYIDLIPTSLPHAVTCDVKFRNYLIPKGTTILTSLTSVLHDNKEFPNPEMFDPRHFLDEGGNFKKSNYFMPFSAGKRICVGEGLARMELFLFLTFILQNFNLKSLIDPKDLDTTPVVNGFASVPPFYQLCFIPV

[5] = target: T2, CYP2D6 (Homo sapiens, UniProt P10635); assay: in vitro
T2 sequence (P10635 whole entry): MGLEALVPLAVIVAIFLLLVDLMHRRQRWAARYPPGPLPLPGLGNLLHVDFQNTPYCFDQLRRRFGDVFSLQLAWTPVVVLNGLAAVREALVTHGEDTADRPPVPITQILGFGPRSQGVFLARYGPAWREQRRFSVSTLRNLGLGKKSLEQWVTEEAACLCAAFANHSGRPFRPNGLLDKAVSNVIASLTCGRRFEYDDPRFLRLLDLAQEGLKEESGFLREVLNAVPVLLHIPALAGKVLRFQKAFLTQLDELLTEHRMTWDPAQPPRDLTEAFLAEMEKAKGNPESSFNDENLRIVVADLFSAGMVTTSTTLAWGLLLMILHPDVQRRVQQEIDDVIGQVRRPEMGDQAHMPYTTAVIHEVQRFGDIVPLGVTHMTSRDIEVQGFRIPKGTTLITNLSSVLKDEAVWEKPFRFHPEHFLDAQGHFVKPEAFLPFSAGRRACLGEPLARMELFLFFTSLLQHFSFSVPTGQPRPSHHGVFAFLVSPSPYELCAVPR

[6] = tested on: Liver microsome; assay: Covalent binding in human liver microsomes measured per mg of protein using radiolabelled compound at 10 uM after 1 hr incubation by liquid scintillation counting
[7] = target: T3, CYP2B6 (Homo sapiens, UniProt P20813); assay: Time dependent inhibition of CYP2B6 (unknown origin) at 10 uM by LC/MS system; format: ADME
T3 sequence (P20813 whole entry): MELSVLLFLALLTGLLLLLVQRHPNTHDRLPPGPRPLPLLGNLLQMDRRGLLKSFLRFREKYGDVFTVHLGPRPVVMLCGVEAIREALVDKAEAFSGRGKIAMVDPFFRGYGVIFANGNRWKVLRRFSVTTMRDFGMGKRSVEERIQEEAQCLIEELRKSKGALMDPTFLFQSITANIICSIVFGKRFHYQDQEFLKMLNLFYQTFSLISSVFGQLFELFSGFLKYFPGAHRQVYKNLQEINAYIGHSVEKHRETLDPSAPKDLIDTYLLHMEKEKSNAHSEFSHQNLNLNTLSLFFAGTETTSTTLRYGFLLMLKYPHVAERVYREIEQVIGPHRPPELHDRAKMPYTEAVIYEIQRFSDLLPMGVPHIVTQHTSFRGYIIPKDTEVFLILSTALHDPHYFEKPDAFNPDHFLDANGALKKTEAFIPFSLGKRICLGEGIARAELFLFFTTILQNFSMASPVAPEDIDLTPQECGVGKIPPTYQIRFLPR
In short: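 CYP2B6 in human liver microsomes (1.0 mg/mL in preincubation), 0.1 M sodium phosphate, NADPH-generating system. Preincubation 0 or 30 min, then ten-fold dilution into incubation solution containing 50 μM bupropion (final) for 10 min. Activity is expressed as percent of the matched no-inhibitor control. % inactivation = 100 × [1 − control(30 min)/control(0 min)]; threshold 10%.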

[8] = Intrinsic clearance for reactive metabolites formation assessed as summation of [3H]GSH adduct formation rate-based reactive metabolites formation and cytochrome P450 (unknown origin) inactivation rate-based reactive metabolites formation; details: human
[9] = target: T4, CYP2C8 (Homo sapiens, UniProt P10632); assay: Time dependent inhibition of CYP2C8 (unknown origin) at 3 uM by LC/MS system; format: ADME
T4 sequence (P10632 whole entry): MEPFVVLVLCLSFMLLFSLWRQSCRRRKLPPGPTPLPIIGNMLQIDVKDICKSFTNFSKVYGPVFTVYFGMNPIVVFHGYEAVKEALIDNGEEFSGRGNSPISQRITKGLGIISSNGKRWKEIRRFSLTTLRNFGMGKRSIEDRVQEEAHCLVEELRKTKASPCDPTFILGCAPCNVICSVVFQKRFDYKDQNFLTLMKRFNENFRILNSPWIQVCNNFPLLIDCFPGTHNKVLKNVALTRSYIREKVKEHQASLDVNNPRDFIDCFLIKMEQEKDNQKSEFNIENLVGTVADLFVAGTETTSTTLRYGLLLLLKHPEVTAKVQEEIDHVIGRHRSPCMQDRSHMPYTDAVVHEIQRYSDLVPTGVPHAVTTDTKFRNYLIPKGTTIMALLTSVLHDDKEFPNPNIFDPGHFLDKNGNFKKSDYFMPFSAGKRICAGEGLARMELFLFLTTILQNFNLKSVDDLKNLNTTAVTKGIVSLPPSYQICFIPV
In short: (§1)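 CYP2C8 in human liver microsomes (1.0 mg/mL in preincubation), 0.1 M sodium phosphate, NADPH-generating system. Preincubation 0 or 30 min, then ten-fold dilution into incubation with 10 μM paclitaxel (final) for 10 min. Activity is taken relative to the matched no-inhibitor control. % inactivation = 100 × [1 − %control(30 min)/%control(0 min)]; threshold 10%.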

[10] = Intrinsic clearance for reactive metabolites formation per mg of protein based on cytochrome P450 (unknown origin) inactivation rate by TDI assay; details: human
[11] = target: T5, CYP1A2 (Homo sapiens, UniProt P05177); assay: in vitro
T5 sequence (P05177 whole entry): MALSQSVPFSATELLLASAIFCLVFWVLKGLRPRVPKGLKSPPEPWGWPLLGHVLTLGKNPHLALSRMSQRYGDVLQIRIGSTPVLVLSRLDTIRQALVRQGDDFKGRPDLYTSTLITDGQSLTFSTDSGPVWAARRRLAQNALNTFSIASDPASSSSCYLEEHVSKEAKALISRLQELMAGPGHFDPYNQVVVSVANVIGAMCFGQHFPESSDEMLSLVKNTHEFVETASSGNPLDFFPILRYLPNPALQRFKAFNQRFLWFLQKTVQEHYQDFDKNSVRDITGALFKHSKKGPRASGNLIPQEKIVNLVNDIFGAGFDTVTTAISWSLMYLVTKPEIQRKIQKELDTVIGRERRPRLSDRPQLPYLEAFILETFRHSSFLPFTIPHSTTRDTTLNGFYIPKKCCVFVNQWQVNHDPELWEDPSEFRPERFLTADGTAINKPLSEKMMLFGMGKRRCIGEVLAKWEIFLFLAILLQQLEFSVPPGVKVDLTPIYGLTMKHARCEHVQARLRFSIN

[12] = target: T4, CYP2C8; assay: in vitro
[13] = target: T3, CYP2B6; assay: in vitro
[14] = target: T1, CYP3A4; assay: in vitro
[15] = target: CYP2C9 (Homo sapiens, UniProt P11712); assay: in vitro
CYP2C9, sequence (P11712 whole entry): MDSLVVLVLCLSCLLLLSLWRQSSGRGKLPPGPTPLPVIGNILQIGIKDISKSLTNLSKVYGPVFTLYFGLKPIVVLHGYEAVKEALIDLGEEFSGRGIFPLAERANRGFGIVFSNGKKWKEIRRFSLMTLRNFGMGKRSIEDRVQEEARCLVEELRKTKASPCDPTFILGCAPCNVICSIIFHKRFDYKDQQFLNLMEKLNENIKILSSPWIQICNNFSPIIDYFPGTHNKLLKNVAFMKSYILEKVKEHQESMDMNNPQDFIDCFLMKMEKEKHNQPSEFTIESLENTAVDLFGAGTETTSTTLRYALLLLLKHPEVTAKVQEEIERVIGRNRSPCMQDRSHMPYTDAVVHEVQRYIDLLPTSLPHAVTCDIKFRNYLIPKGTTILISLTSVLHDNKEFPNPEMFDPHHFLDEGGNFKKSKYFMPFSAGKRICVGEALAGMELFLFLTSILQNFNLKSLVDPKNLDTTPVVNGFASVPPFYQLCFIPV

[16] = target: T4, CYP2C8; assay: Time dependent inhibition of CYP2C8 (unknown origin) at 10 uM by LC/MS system; format: ADME
In short: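 CYP2C8 in human liver microsomes (1.0 mg/mL in preincubation), 0.1 M sodium phosphate, NADPH-generating system. Preincubation 0 or 30 min, then ten-fold dilution into incubation with 10 μM paclitaxel (final) for 10 min.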

[17] = target: T4, CYP2C8; assay: Time dependent inhibition of CYP2C8 (unknown origin) at 30 uM by LC/MS system; format: ADME; in short: as §1
[18] = target: T2, CYP2D6; assay: Time dependent inhibition of CYP2D6 (unknown origin) at 10 uM by LC/MS system; format: ADME
In short: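 CYP2D6 activity was measured with 30 μM dextromethorphan (final) after 0 or 30 min preincubation of compound with human liver microsomes (1.0 mg/mL) and NADPH-generating system in 0.1 M sodium phosphate. A ten-fold dilution was followed by a 10-min incubation. % inactivation = 100 × [1 − %control(30 min)/%control(0 min)]; threshold 10%.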

T1 sequence (P08684 whole entry): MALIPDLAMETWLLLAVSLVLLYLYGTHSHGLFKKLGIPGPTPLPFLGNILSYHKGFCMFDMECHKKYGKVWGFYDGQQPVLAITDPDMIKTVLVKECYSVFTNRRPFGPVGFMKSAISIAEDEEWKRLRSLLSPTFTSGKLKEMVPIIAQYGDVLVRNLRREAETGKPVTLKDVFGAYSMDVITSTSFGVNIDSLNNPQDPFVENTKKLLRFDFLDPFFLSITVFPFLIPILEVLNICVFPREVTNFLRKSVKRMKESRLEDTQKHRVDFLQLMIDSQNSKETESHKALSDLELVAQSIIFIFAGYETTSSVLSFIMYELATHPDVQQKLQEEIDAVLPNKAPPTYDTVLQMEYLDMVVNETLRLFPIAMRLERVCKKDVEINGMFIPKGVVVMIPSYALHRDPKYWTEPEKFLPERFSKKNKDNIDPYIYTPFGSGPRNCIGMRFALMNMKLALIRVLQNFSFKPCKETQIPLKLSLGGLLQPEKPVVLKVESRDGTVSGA

Structure (SMILES)	inhibition at 10 µM [1] [%]	Drug metabolism [2]	CLH [3] [µL/min/mg]	inhibition at 100 µM ([4]; human liver microsomes) [%]	inhibition at 100 µM [5] [%]	PB [6] [pmol]	inhibition at 10 µM [7] [%]	clearance [8] [µL/min/mg]	inhibition at 3 µM [9] [%]	clearance [10] [µL/min/mg]	inhibition at 100 µM [11] [%]	inhibition at 100 µM ([4]; microsomes) [%]	inhibition at 100 µM [12] [%]	inhibition at 100 µM [13] [%]	inhibition at 100 µM [14] [%]	inhibition at 100 µM [15] [%]	inhibition at 10 µM [16] [%]	inhibition at 30 µM [17] [%]	inhibition at 10 µM [18] [%]
CCc1oc2ccccc2c1C(=O)c1cc(Br)c(O)c(Br)c1 [BENZBROMARONE]	< 10	3 pmol/min	0.03	< 10	< 10	389.9	< 10	0.032	< 10	0.002	12								
O=C1NC(=O)C(c2ccccc2)(c2ccccc2)N1 [PHENYTOIN]		1.2 pmol/min	0.012		< 10	4.4		0.012			< 10	< 10	< 10	< 10	< 10	< 10			
Cc1ccnc2c1NC(=O)c1cccnc1N2C1CC1 [NEVIRAPINE]		1.2 pmol/min	0.012	12	< 10	19.1		0.013		0.001	< 10		< 10	< 10	< 10	< 10			
CC(C)C(=O)Nc1ccc([N+](=O)[O-])c(C(F)(F)F)c1 [FLUTAMIDE]		2 pmol/min	0.02	< 10	< 10	178		0.02			< 10		< 10	< 10	< 10	< 10			
CC(=O)Nc1ccc(O)cc1 [ACETAMINOPHEN]	< 10				< 10						< 10		< 10	< 10		< 10			
Cc1cc2c(s1)Nc1ccccc1N=C2N1CCN(C)CC1 [OLANZAPINE]		11.3 pmol/min	0.113	< 10	63	138.9		0.119		0.006	< 10		< 10	< 10	< 10	< 10			
CC/C(=C(\c1ccccc1)c1ccc(OCCN(C)C)cc1)c1ccccc1 [TAMOXIFEN]		metabolite_not_detected				11.5					< 10	< 10		< 10	< 10		< 10		
O=C(O)Cc1ccccc1Nc1c(Cl)cccc1Cl [DICLOFENAC]		1 pmol/min	0.01		< 10			0.01			< 10	< 10	< 10	< 10	< 10	< 10			
CCc1ccc(CCOc2ccc(CC3SC(=O)NC3=O)cc2)nc1 (configuration not stated) [PIOGLITAZONE]		metabolite_not_detected		< 10	< 10	353		0.036		0.036	< 10			38	61	< 10		< 10	
CC[C@H]1OC(=O)[C@H](C)[C@@H](O[C@H]2C[C@@](C)(OC)[C@@H](O)[C@H](C)O2)[C@H](C)[C@@H](O[C@@H]2O[C@H](C)C[C@H](N(C)C)[C@H]2O)[C@](C)(O)C[C@@H](C)C(=O)[C@H](C)[C@@H](O)[C@]1(C)O [ERYTHROMYCIN]		metabolite_not_detected		< 10	< 10	57.1		0.021		0.021	< 10		< 10	< 10	45	< 10			
CCN(CC)Cc1cc(Nc2ccnc3cc(Cl)ccc23)ccc1O [AMODIAQUINE]		2.1 pmol/min	0.021			208.1		0.021			< 10	< 10		< 10	< 10	< 10		< 10	< 10
CN(CCOc1ccc(CC2SC(=O)NC2=O)cc1)c1ccccn1 (configuration not stated) [ROSIGLITAZONE]		2.2 pmol/min	0.022	< 10		516.1		0.048		0.028	< 10			< 10		< 10	< 10		
NC(=O)N1c2ccccc2C=Cc2ccccc21 [CARBAMAZEPINE]	< 10	metabolite_not_detected			< 10	3.3					< 10	< 10	< 10	< 10		< 10			
